Experimental findings from ChEMBL document CHEMBL1127616, “Synthesis, structural characterization, and antitumor properties of a novel class of large-ring platinum(II) chelate complexes incorporating the cis-1,4-diaminocyclohexane ligand in a unique locked boat conformation” (J Med Chem, 1994) are described below.

Experiment [1] has as its system L1210. As to the kind of experiment: Tested for the ratio of number of survivors / total number after 60 days at the dose of 1.6 mg/kg per injection against murine leukemia L1210 experiment 2. In kind it is functional, organism-based. The conditions noted are these: Mus musculus. The procedure, abridged:
(§1)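 CD2F1 (Balb/c × DBA/2F1) mice, 18–22 g, randomized and inoculated IP with counted leukemia cells on day 0, then re-randomized. Three IP treatments, dissolved in 0.9% saline and dosed on average cage weight, with dose in mg/kg per injection across a full toxic-to-ineffective range. Median life span and %T/C were recorded. Survivors at 60 days were counted as cured and excluded from %T/C.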

Experiment [2] relates to L1210. Briefly: Tested for the ratio of number of survivors / total number after 60 days at the dose of 5.0 mg/kg per injection against murine L1210 Pt-resistant leukemia in experiment 2. The settings on record: Mus musculus. The format is functional, organism-based. The procedure, abridged:
as §1

Turning to [Pt(cis-1,4-dach)CL2], the 60-day survivors in the experiment on L1210 [1] was found to be 0. Regarding CISPLATIN, the Survivors in the experiment on L1210 [2] came to 0.
